Assay results from different studies.
Each line is one published result; the experiments were not run side by side. pIC50: −log10 of the molar value.
Observed: cell growth or viability

Cc1n(Cc2ccc3ccccc3n2)cc[n+]1Cc1ccc2ccccc2c1
TGI (HOP-62; SRB): 6660 nM

COc1cc(-c2ccc(-c3ccc(C(=N)N)nc3)s2)cc(OC)c1OC
GI50 (HOP-92; SRB): 1910 nM

S=C([S][Au-][P+](CCCCCC[P+]([Au-][S]C(=S)n1cccn1)(c1ccccc1)c1ccccc1)(c1ccccc1)c1ccccc1)n1cccn1
GI50 (UO-31): 933 nM

C[C@@H](Oc1cc(-c2cnn(C3CCNCC3)c2)cnc1N)c1c(Cl)ccc(F)c1Cl
GI50 (M091; resazurin; 48 h): 10 nM

c1ccc(-c2n(Cc3ccc4ccccc4c3)cc[n+]2Cc2ccc3ccccc3c2)cc1
TGI (HOP-92; SRB): 2280 nM

CCCCc1ccc2[nH]c(NC(=O)OC)nc2c1
pIC50 (CAL-27; 72 h): 6.57

CCCc1n(Cc2ccc3ccccc3n2)cc[n+]1Cc1ccc2ccccc2c1
TGI (HOP-62; SRB): 5380 nM

CC1(C)C(=O)NC2=C1C(=O)C(=O)c1ccccc12
pIC50 (CAL-27; 72 h): 5.54

Cc1ccc2cncc(N3CCc4c(cc(Cn5ccnc5)cc4-c4cn(C)nc4C(F)(F)F)C3=O)c2c1
GI50 (K562; ATP luminescence; 5 days): 4900 nM

COc1cccc2c1C(=O)c1c(O)c3c(c(O)c1C2=O)C[C@@](O)(C(=O)CO)C[C@@H]3O[C@H]1C[C@H](N)[C@H](O)[C@H](C)O1
pIC50 (MCF-10A; 48 h): 4.11

COc1ccc(-c2ccc(-c3ccc(C(=N)N)nc3)s2)cc1
GI50 (SN12C): 1830 nM

COc1cccc(Oc2ccccc2NC(=O)CNC(=O)c2cccc3ccccc23)c1
GI50 (UO-31; SRB; 48 h): 1820 nM

COc1cc(Nc2nccc(-c3cnn4nc(OC)ccc34)n2)cc(C(F)(F)F)c1
pIC50 (P31-FUJ; ATP luminescence): 5.96

Nc1ncnc2c1ncn2[C@@H]1O[C@H](CO)[C@@H](O)[C@@H]1O
pIC50 (CAL-27; 72 h): < 4.70

CCc1n(Cc2ccc3ccccc3n2)cc[n+]1Cc1ccc2ccccc2n1
TGI (HOP-92; SRB): 521 nM
